ChEMBL document CHEMBL1165965, “Synthesis and structure-activity relationships of 1,2,3,4-tetrahydropyrido[2,3-b]pyrazines as potent and selective inhibitors of the anaplastic lymphoma kinase” (Bioorg Med Chem, 2010)

Tests used:
[1] = target: T1, MAP kinase-activated protein kinase 5 (Homo sapiens) (UniProt Q8IW41); test: Inhibition of MAPKAPK5 at 1 uM
T1 sequence (whole entry): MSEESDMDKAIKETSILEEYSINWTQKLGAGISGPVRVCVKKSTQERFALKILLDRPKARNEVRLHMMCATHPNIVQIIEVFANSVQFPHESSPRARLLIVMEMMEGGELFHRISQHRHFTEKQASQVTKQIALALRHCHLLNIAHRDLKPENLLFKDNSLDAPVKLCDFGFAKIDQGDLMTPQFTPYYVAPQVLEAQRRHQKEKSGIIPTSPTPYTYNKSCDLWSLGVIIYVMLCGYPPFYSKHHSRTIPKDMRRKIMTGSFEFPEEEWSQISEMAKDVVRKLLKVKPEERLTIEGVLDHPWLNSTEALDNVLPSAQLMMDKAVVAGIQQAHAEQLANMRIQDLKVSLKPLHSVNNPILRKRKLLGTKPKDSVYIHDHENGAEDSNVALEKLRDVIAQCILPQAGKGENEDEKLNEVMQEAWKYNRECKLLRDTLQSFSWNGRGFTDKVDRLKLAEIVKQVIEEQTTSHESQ

[2] = target: T2, Protein kinase C epsilon type (Homo sapiens) (UniProt Q02156); test: Inhibition of PRKCE at 1 uM
T2 sequence (whole entry): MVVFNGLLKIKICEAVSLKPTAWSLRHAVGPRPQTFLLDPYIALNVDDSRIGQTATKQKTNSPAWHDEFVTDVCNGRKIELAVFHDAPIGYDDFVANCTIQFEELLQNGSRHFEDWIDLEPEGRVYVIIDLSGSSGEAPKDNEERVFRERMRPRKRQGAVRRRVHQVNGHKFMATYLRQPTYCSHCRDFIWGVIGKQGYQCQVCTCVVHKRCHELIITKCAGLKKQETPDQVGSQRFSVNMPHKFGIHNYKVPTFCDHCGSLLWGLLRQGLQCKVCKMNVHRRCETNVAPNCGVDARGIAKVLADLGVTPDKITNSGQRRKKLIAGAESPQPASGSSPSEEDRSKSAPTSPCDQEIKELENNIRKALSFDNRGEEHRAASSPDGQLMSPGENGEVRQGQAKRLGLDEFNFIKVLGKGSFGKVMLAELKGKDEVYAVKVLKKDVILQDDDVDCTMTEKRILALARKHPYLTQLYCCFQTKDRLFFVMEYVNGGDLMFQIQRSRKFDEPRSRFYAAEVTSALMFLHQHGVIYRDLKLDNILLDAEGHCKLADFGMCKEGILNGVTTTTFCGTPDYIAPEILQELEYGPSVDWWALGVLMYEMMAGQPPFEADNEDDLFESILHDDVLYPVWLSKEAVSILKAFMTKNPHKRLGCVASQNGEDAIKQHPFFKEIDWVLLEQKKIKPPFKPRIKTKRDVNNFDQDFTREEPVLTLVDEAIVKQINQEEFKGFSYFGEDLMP

[3] = target: Ribosomal protein S6 kinase alpha-1 (Homo sapiens) (UniProt Q15418); test: Inhibition of RPS6KA1 N-terminal domain1 at 1 uM
Ribosomal protein S6 kinase alpha-1 (Homo sapiens), sequence (Q15418 whole entry, the tested form may be a part): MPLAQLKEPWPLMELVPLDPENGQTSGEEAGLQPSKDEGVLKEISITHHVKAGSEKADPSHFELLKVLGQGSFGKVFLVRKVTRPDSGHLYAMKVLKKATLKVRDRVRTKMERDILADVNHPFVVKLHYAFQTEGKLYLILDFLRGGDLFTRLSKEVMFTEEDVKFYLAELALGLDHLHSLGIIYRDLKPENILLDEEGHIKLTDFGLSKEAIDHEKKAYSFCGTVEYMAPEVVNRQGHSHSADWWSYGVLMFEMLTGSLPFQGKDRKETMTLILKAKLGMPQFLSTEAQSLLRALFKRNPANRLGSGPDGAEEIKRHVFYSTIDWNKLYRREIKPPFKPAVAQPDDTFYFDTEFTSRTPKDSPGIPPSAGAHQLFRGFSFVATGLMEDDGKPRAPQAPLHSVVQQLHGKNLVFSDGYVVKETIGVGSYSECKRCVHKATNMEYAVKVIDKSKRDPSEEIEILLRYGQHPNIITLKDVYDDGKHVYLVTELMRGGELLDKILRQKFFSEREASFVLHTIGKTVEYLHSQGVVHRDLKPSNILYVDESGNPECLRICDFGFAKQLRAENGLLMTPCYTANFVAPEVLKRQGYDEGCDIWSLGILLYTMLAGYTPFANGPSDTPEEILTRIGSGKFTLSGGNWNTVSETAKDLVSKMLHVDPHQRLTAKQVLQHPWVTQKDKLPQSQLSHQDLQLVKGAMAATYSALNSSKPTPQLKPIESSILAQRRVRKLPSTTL

[4] = target: T3, Serine/threonine-protein kinase tousled-like 1 (Homo sapiens) (UniProt Q9UKI8); test: Inhibition of TLK1 at 1 uM
T3 sequence (whole entry): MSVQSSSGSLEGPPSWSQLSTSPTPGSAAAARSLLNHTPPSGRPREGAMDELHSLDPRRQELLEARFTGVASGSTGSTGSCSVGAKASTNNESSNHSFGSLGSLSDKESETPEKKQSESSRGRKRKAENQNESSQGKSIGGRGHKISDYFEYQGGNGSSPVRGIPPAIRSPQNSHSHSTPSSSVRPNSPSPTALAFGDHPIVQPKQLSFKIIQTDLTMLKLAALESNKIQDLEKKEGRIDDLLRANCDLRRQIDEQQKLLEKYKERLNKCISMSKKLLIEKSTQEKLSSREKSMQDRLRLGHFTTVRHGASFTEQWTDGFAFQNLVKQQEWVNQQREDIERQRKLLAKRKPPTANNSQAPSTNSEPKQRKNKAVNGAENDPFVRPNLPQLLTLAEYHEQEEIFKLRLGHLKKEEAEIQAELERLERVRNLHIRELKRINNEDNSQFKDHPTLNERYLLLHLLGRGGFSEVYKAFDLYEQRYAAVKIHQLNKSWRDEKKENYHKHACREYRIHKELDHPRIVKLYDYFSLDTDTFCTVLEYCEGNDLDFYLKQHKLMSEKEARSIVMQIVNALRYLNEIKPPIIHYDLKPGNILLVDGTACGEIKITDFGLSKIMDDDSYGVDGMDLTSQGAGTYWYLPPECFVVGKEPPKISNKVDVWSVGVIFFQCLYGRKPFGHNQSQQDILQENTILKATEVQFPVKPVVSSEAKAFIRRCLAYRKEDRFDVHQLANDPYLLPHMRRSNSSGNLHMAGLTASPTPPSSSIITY

[5] = target: Calcium/calmodulin-dependent protein kinase type II subunit alpha (Homo sapiens) (UniProt Q9UQM7); test: Inhibition of CAMK2A at 1 uM
Calcium/calmodulin-dependent protein kinase type II subunit alpha (Homo sapiens), sequence (Q9UQM7 whole entry): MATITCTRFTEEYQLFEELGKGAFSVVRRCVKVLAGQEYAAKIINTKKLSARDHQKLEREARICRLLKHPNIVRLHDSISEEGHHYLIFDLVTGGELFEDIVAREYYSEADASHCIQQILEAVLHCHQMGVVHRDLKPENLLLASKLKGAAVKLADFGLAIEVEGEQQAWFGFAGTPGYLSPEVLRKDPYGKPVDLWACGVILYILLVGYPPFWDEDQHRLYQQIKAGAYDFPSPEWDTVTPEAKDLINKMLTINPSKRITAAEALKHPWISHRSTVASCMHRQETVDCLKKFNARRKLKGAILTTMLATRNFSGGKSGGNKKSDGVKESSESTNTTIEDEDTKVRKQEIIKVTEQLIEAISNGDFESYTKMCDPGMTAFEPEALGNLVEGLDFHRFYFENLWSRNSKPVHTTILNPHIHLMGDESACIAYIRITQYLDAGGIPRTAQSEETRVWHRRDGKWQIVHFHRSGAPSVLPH
Summary of the method: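 Ambit KINOMEscan screen at a single concentration across a 250–400 kinase panel, recorded as percent inhibition. Selectivity was expressed as S(90), the fraction of kinases inhibited >90%.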

[6] = target: Dual specificity tyrosine-phosphorylation-regulated kinase 1A (Homo sapiens) (UniProt Q13627); test: Inhibition of DYRK1A at 1 uM
[7] = target: Focal adhesion kinase 1 (Homo sapiens) (UniProt Q05397); test: Inhibition of FAK at 1 uM
Focal adhesion kinase 1 (Homo sapiens), sequence (Q05397 2-1052 limits assumed): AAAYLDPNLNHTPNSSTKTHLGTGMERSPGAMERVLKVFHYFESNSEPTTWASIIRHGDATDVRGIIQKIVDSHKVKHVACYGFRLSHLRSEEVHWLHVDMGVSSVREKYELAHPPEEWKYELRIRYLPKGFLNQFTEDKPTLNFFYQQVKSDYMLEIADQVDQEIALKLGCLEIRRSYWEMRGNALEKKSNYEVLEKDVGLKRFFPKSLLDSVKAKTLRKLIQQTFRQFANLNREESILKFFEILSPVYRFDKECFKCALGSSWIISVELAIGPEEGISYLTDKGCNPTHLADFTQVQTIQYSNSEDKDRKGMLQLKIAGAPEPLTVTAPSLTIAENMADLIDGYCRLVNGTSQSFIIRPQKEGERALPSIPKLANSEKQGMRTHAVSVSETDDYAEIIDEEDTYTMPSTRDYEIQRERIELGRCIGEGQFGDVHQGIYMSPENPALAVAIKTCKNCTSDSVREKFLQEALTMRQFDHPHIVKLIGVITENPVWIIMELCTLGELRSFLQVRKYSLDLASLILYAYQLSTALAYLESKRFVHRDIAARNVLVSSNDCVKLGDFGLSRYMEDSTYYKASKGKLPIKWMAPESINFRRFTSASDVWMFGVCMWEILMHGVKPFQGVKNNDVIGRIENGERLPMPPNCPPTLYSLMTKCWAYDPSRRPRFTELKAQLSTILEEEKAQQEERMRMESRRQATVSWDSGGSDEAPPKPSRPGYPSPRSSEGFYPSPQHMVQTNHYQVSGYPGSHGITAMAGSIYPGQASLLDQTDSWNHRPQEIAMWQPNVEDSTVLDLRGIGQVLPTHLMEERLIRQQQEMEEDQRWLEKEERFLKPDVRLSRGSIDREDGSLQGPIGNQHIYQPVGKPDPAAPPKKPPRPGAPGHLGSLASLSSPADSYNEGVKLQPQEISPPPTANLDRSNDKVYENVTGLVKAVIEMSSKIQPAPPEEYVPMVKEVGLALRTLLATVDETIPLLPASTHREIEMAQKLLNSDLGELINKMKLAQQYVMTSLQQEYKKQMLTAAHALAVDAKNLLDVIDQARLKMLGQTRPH
Summary of the method: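 Single-concentration screen using Ambit Bioscience KINOMEscan technology across a panel of 250–400 kinases. Per-kinase inhibition from this screen was summarized as S(90), the fraction of kinases inhibited by more than 90%.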

[8] = target: Tyrosine-protein kinase Fyn (Homo sapiens) (UniProt P06241); test: Inhibition of FYN at 1 uM
Tyrosine-protein kinase Fyn (Homo sapiens), sequence (P06241 2-537 limits assumed): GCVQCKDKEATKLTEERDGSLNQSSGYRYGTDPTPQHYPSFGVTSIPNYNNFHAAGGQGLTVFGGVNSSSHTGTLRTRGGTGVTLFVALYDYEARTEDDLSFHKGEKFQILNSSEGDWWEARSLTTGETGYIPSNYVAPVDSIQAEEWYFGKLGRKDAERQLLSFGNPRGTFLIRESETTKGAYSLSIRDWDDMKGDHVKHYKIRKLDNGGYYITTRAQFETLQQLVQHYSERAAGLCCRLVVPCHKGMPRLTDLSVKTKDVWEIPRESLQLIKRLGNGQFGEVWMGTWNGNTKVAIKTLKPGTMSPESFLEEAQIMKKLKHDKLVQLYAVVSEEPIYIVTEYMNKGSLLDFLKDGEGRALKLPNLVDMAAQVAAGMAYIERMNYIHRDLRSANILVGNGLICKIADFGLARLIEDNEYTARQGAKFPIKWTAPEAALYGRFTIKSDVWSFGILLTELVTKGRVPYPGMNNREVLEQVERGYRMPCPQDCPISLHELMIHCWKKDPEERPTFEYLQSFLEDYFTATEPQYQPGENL
Summary of the method: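 Single-concentration screen on the Ambit KINOMEscan platform, run against a panel of 250–400 kinases. Per-kinase inhibition was also summarized as S(90), the fraction of kinases inhibited by more than 90%.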

CN1CCN(c2ccc(-c3cnc4c(c3)N(Cc3cc(Cl)ccc3Cl)CCN4)cn2)CC1
inhibition [1]: < 50% | inhibition [2]: < 50% | inhibition [3]: < 50% | inhibition [4]: < 50% | inhibition [5]: < 50% | inhibition [6]: < 50% | inhibition [7]: 94% | inhibition [8]: < 50%

CN1CCN(c2ccc(-c3cnc4c(c3)N(Cc3cc(Cl)ccc3C(F)(F)F)CCN4)cn2)CC1
inhibition [1]: < 50% | inhibition [2]: < 50% | inhibition [3]: < 50% | inhibition [4]: < 50% | inhibition [5]: < 50% | inhibition [6]: < 50% | inhibition [7]: 98% | inhibition [8]: < 50%

CN1CCN(c2ccc(-c3cnc4c(c3)N(Cc3c(F)ccc(F)c3Cl)CCN4)cn2)CC1
inhibition [1]: < 50% | inhibition [2]: < 50% | inhibition [3]: < 50% | inhibition [4]: < 50% | inhibition [5]: < 50% | inhibition [6]: < 50% | inhibition [7]: 83% | inhibition [8]: < 50%

O=C(c1ccc(-c2cnc3c(c2)N(Cc2cc(Cl)ccc2C(F)(F)F)CCN3)cc1)N1CCC(N2CCCC2)CC1
inhibition [3]: < 50% | inhibition [4]: < 50% | inhibition [5]: < 50% | inhibition [7]: 98.9% | inhibition [8]: < 50%

COC1CCN(C(=O)c2ccc(-c3cnc4c(c3)N(Cc3cc(Cl)ccc3C(F)(F)F)CCN4)cc2)CC1
inhibition [3]: < 50% | inhibition [4]: < 50% | inhibition [5]: < 50% | inhibition [7]: 94% | inhibition [8]: < 50%

FC(F)(F)c1ccc(Cl)cc1CN1CCNc2ncc(-c3ccnc(N4CCNCC4)c3)cc21
inhibition [1]: < 50% | inhibition [2]: < 50% | inhibition [3]: < 50% | inhibition [4]: < 50% | inhibition [5]: < 50% | inhibition [6]: < 50% | inhibition [7]: 100% | inhibition [8]: < 50%

CN1CCN(c2ccc(-c3cnc4c(c3)N(Cc3cc(F)ccc3F)CCN4)cn2)CC1
inhibition [1]: < 50% | inhibition [2]: < 50% | inhibition [3]: < 50% | inhibition [4]: < 50% | inhibition [5]: < 50% | inhibition [6]: < 50% | inhibition [7]: 67.2% | inhibition [8]: < 50%

O=C(c1ccc(-c2cnc3c(c2)N(Cc2cc(Cl)ccc2C(F)(F)F)CCN3)cc1)N1CCCCC1
inhibition [3]: < 50% | inhibition [4]: < 50% | inhibition [5]: < 50% | inhibition [7]: 84.4% | inhibition [8]: < 50%

CC(=O)N1CCN(c2cc(-c3cnc4c(c3)N(Cc3cc(Cl)ccc3C(F)(F)F)CCN4)ccn2)CC1
inhibition [1]: < 50% | inhibition [2]: < 50% | inhibition [3]: < 50% | inhibition [4]: < 50% | inhibition [5]: < 50% | inhibition [6]: < 50% | inhibition [7]: 100% | inhibition [8]: < 50%

O=C(O)c1ccc(-c2cnc3c(c2)N(Cc2cc(Cl)ccc2C(F)(F)F)CCN3)cc1
inhibition [3]: < 50% | inhibition [4]: < 50% | inhibition [5]: < 50% | inhibition [8]: < 50%
